The source of these data is ChEMBL document CHEMBL1157267, “Polyphenolic constituents of Actaea racemosa” (J Nat Prod, 2006).

Common to all, as to type: functional
The subject of experiment [1] is MCF7. The experiment in a line: Stimulation of cell proliferation in human MCF7 cells assessed as cell viability at 14 uM after 4 days relative to control. Summed up: (§1)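 MCF-7 cells grown in DMEM with 10% FBS at 37 °C and 5% CO2. Before seeding they were passaged at least twice in phenol red-free DMEM with 2 mM L-glutamine and 5% charcoal-stripped serum, then washed twice with PBS. Cells were seeded at 2 × 10^4 per well, allowed 24 h to attach, then given fresh medium with compound. After 4 days attached viable cells were Coulter-counted relative to untreated cells.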

In experiment [2] the test system is Radical scavenging activity. The experiment in a line: Antioxidant activity assessed as DPPH free radical scavenging activity. In outline:
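DPPH free-radical scavenging assay run on purified isolates with 400 µM DPPH. IC50 (µM) reported as the concentration giving half-maximal radical scavenging.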
On the technique in general: The DPPH test is a chemical assay of radical scavenging.

In experiment [3] the test system is MCF7. The experiment in a line: Stimulation of cell proliferation in human MCF7 cells assessed as cell viability at 10 uM after 4 days relative to control. Summed up:
as §1

Experiment [4] has as its system MCF7. The experiment in a line: Cytotoxicity against human MCF7 cells at 30 uM. The settings on record: read-out: GI. Summed up:
as §1

The test system of experiment [5] is MCF7. The experiment in a line: Stimulation of cell proliferation in human MCF7 cells assessed as cell viability at 16.8 uM after 4 days relative to control. In outline: as §1
Experiment [6] deals with MCF7. The experiment in a line: Stimulation of cell proliferation in human MCF7 cells assessed as cell viability at 3.7 nM after 4 days relative to control. Summed up:
as §1

A word on the IC50: it is the point on the concentration scale where inhibition reaches its midpoint. Consider `O=C1OCC(O)(C(=O)c2ccc(O)c(O)c2)/C1=C\c1ccc(O)c(O)c1` (stereo unspecified) [ACTAEALACTONE], for which, in experiment [1], the “fold change (FC)” value is 1.24. The 50% inhibitory concentration (IC50) in experiment [2] came out at 26 µM. For the compound `COc1cc(/C=C/C(=O)O[C@H](C(=O)O)[C@](O)(Cc2ccc(O)c(O)c2)C(=O)O)ccc1O` [CIMICIFUGIC ACID A], the IC50 in experiment [2] turned out to be 12 µM.

Take `COc1ccc(/C=C/C(=O)O[C@H](C(=O)O)[C@](O)(Cc2ccc(O)c(O)c2)C(=O)O)cc1O` [CIMICIFUGIC ACID B]: in experiment [2], the IC50 stood at 21 µM. For `COc1ccc(/C=C/C(=O)O[C@H](C(=O)O)[C@](O)(Cc2ccc(O)c(O)c2)C(=O)O)cc1OC` [CIMICIFUGIC ACID G], in experiment [3], the “fold change (FC)” value is 1.14. Moreover, the concentration for half-maximal inhibition (IC50) in experiment [2] was found to be 37 µM. For the same compound, in experiment [4], the inhibition of growth at 30 µM amounted to 32%. Regarding `O=C1OC[C@H](Cc2cccc(O)c2)[C@H]1Cc1cccc(O)c1` [ENTEROLACTONE], the “fold change (FC)” value in experiment [5] stood at 1.84.

As for `C[C@]12CC[C@@H]3c4ccc(O)cc4CC[C@H]3[C@@H]1CC[C@@H]2O` [ESTRADIOL], in experiment [6], the “fold change (FC)” value is on record as 3.6. Regarding `O=C(/C=C/c1ccc(O)c(O)c1)O[C@H](C(=O)O)[C@](O)(Cc1ccc(O)c(O)c1)C(=O)O` [FUKINOLIC ACID], the IC50 in experiment [2] amounted to 23 µM.

As for `O=C(O)c1cc(O)c(O)c(O)c1` [GALLIC ACID], the half-maximal inhibitory concentration (IC50) in experiment [2] is 29.9 µM.
